ARFGAP1 inh: rat ARFGAP1 inhibition. Q62848. actives 0.26% (n = 360,000). AID 651572. Arfgap1-stimulated ARF1 GTP hydrolysis, GDP FP detection. inhibition, % at 16.5 µM;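 active = inhibition above a per-plate limit, mean inhibition of low control wells plus 3 SD, cut at about 25% in these data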;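 also: 0% = DMSO wells with enzyme and 100% = wells lacking Arfgap1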
Target sequence (Q62848 1-136 limits assumed): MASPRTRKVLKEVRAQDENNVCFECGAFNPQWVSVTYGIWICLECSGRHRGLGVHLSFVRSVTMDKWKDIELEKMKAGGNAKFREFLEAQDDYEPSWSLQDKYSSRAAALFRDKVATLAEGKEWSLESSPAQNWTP
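Assay system: Rat Arfgap1 GAP domain (His6, aa 1-136), purified enzyme | Buffer or medium: HEPES 25 mM pH 7.5, NaCl 150 mM, MgCl2, DTT | Schedule: GTP hydrolysis reaction 2 h at 25 °C | Signal: FP of antibody-bound GDP Alexa 633 tracer, ex 620/em 688 nm | Measure: Percent inhibition of Arfgap1-stimulated GTP hydrolysis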
HGIII-sPLA2 inh: Inhibits HGIII-sPLA2 liposome hydrolysis, primary screen; Q9NZ20; QFRET BODIPY PC-A2 liposome hydrolysis, fluorescence; inhibition, % at 12.2 µM; actives 0.56% (n = 370,000); AID 743126;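 active = inhibition above mean plus 3 SD of compounds lying within the high and low control bounds, cut at about 19% in these data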;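 also: 0% = median of test compound wells and 100% = no enzyme DMSO wells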
PLCg1 inh: blocks human PLC-gamma1 enzyme activity. actives 0.84% (n = 370,000). inhibition, % at 12.2 µM. AID 720700. purified PLC-gamma1, fluorogenic substrate, fluorescence
ASAP1 inh: inhibitors of human ASAP1 ArfGAP activity. ASAP1-stimulated ARF1 GTP hydrolysis, GDP FP detection. inhibition, % at 16.5 µM. actives 0.19% (n = 360,000); in the data active = inhibition above about 25%;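 also: 0% = vehicle with enzyme and substrate and 100% = no enzyme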
Target sequence (Q9ULH1 325-724 limits assumed): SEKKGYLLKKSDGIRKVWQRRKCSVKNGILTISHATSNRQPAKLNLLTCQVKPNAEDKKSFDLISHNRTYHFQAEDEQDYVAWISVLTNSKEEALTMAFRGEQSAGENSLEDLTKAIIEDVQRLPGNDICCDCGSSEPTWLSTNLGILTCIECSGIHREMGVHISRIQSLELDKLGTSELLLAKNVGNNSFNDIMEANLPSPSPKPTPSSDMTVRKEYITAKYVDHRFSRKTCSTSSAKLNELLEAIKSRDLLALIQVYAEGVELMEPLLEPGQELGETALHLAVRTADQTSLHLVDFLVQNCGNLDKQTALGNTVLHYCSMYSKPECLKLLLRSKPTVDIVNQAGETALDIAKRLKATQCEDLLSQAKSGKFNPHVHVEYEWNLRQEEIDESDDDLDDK
PLCb3 inh: blocks human PLC-beta3 enzyme activity | Q01970 | Purified PLC-beta3, fluorogenic substrate, fluorescence | inhibition, % at 12.2 µM | actives 0.18% (n = 370,000); in the data active = inhibition above about 11%;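 also: 0% = median of compound wells on plate and 100% = full blocker control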
ASAP1 GAP conf: ASAP1 inhibition confirmed; shares compounds with ASAP1 inh; inhibition, % at 16.5 µM; actives 37% (n = 620); ASAP1-stimulated Arf1 GTPase, GDP fluorescence polarization; AID 624431;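 active = mean inhibition over triplicates exceeds the hit threshold derived for the earlier primary screening run, cut at about 25% in these data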
ARFGAP1 inh conf: confirmation of rat ARFGAP1 inhibitors; AID 651608; shares compounds with ARFGAP1 inh; ARFGAP1-stimulated ARF1 GTP hydrolysis, GDP tracer FP; actives 30% (n = 890); inhibition, % at 16.5 µM;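 active = average inhibition over triplicates above the hit cutoff set in the earlier primary screen, cut at about 25% in these data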;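 also: 0% = Arfgap1 plus ARF1-GTP with DMSO and 100% = wells lacking Arfgap1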
PLCgamma1 ctr: PLC-gamma1 inhibition, counter-screen for PLC-beta3 hits; inhibition, % at 12.3 µM; purified PLC-gamma1, fluorogenic substrate, fluorescence; shares compounds with PLCg1 inh; actives 3.1% (n = 3,300)
PLCbeta3 conf: human PLC-beta3 inhibition, confirmation | purified PLC-beta3, fluorogenic substrate fluorescence | shares compounds with PLCg1 inh | AID 743261 | inhibition, % at 12.3 µM | actives 1% (n = 3,300); in the data active = inhibition above about 11%
* hit, by the source's call; i = inactive; . = not tested or not shown. Compounds with a hit are over-represented: about 1.9% of the library has one in this group of screens. Rule as the data show it, unless noted: active = inhibition above about 9.5%; inactive = the rest.

SMILES	ARFGAP1 inh	HGIII-sPLA2 inh	PLCg1 inh	ASAP1 inh	PLCb3 inh	others
CCCC(=O)N1c2ccc(Cl)cc2C(c2ccccc2)=NCC1C(=O)NC(C)(C)C (centres undefined)	.	-1	-3	.	-1
N#CCC[C@@H]1CC[C@]2(CCCN(Cc3ccccn3)C2)O1	.	0	-3	.	-2
CCOC(=O)c1c(NS(=O)(=O)c2ccccc2)n(CCCOC)c2nc3ccccc3nc12	34*	-1	i	4	i	ARFGAP1 inh conf=-10
COC(=O)C1=C[C@H]([C@@H](C)[C@H](OC)c2ccccc2Br)[C@@H]2[C@H]1c1ccccc1N2C	.	4	-2	.	-2
CC(NC(=O)OC1CC2CCC1(C)C2(C)C)P(=O)(Oc1ccccc1)Oc1ccccc1 (centres undefined)	.	4	3	.	2
COc1ccc([C@@H]2C[C@H]3[C@@H](CN2)CON3C)cc1	.	-1	0	.	0
Cc1ccc(Cl)cc1N1CCN(CCN)CC1	-4	0	16*	3	4
CC1(C)CN=C(NCc2ccccc2Cl)S1	4	14	12*	-1	-1	PLCgamma1 ctr=0;PLCbeta3 conf=2
COc1cccc(-c2ccc3c(c2)C2c4cnnn4-c4ccccc4C(=O)N2CC3)c1 (centres undefined)	-8	0	0	6	3
O=C(c1cccc(C(F)(F)F)c1)C1CCCN(Cc2ncc[nH]2)C1 (centres undefined)	12	0	-2	0	-7
Clc1cc(Cl)cc(CN2Cc3ccccc3-n3nncc3C2)c1	.	4	0	.	2
Cc1c(P(=S)(c2ccccc2)c2ccccc2)c2ccccc2n1C	.	0	0	.	1
O=C1NC(=O)C(Nc2ccc(Cl)c(Cl)c2)C(=O)N1	14	13	-1	47*	-6
Cc1ccccc1-n1c(O)c(/C=N/Nc2nc3c(c(=O)n(C)c(=O)n3C)n2C)c(=O)[nH]c1=S	26*	17	-28	1	-35	ARFGAP1 inh conf=4
Cc1ccc(/C=C2\C(=O)NC(=O)N(Cc3ccccc3Cl)C2=O)o1	2	-14	-10	28*	-13	ASAP1 GAP conf=8
CCSc1nnc([C@@H](N)Cc2ccccc2)o1	5	6	4	1	2
Cc1cccc(C(C)c2cnc[nH]2)c1C (centres undefined)	.	-4	-2	.	0
CC(C)C(C(=O)NC(C)(C)C)N1C(=O)CN=C(c2ccccc2)c2ccccc21 (centres undefined)	.	2	-2	.	1
CCN(CC)CCCN=Cc1c(O)n(CCc2ccc(OC)c(OC)c2)c(=O)[nH]c1=O	-4	4	18*	-3	0	PLCgamma1 ctr=-2;PLCbeta3 conf=0
Clc1ccc(C(c2ccc(Cl)cc2)n2cc[n+](CC(OCc3ccc(Cl)cc3Cl)c3ccc(Cl)cc3Cl)c2)cc1 (centres undefined)	28*	-88	4	20	4	ARFGAP1 inh conf=81*
Cc1cc(N2CCNC[C@H]2C)ccc1N1CC[C@H](O)C1	0	-1	0	-2	-3
COC(=O)c1cncn1C(C)c1ccccc1 (centres undefined)	8	5	3	0	3
Nc1ccc(Cc2ccc(N)cc2)cc1	1	6	-1	-9	11*
CN(C)c1ccc(/C=C/C=C2/C(=O)NC(=O)N(c3ccccc3)C2=O)cc1	5	5	-1	28*	-7
COP(=O)(OC)C(NC(C)=O)C(Cl)(Cl)Cl (centres undefined)	14	6	8	26*	2	ASAP1 GAP conf=4
SMILES	ARFGAP1 inh	HGIII-sPLA2 inh	PLCg1 inh	ASAP1 inh	PLCb3 inh	others
c1ccc(CNC2CCCCCCC2)cc1 (tested in a mixture with another compound)	5	0	0	-1	3
Cc1ccc(C(=O)N[C@@H](C)CN2C3=NC[C@@H](Cc4ccccc4)N3C[C@H]2Cc2ccc(O)cc2)cc1Br	6	-23	13*	2	5
COc1ccc(C(=O)NC(=S)N2C[C@H]3C[C@H](C2)c2cccc(=O)n2C3)cc1	34*	4	4	3	6	ARFGAP1 inh conf=7
Clc1ccc(COC(Cn2ccnc2)c2ccc(Cl)cc2Cl)cc1 (centres undefined)	1	-24	0	-9	0
CCSc1nnc(C(N)Cc2ccccc2)o1 (centres undefined)	-3	-2	0	29*	1	ASAP1 GAP conf=-2
O=P(/C(=N/O)N1CCCCC1)(N1CCOCC1)N1CCOCC1	-1	-1	9.6*	1	4	PLCgamma1 ctr=8;PLCbeta3 conf=2
C=C(C=O)CC1CC(O)[C@]2(C)OC3CC4OC5C[C@]6(C)O[C@]7(C)CCC8OC9C[C@]%10(C)OC%11C(C)=CC(=O)OC%11CC%10OC9C[C@@H](C)C8OC7CC6O[C@]5(C)C/C=C\C4OC3CC2O1 (some centres undefined)	.	-15	-3	.	2
CCn1ccnc1CN1CCCC(C(=O)c2cccc(C(F)(F)F)c2)C1 (centres undefined)	-6	5	11*	11	5	PLCgamma1 ctr=-5;PLCbeta3 conf=-2
CN(C=O)CP(=O)(O)CN(C)C=O	-6	17	13*	-3	13*	PLCgamma1 ctr=-1;PLCbeta3 conf=-1
C=Cn1ccnc1P(=S)(c1ccn(C)c1)c1nccn1C=C	-7	6	14*	6	5	PLCgamma1 ctr=-8;PLCbeta3 conf=-5
C=CCN(CC#CCO)Cc1ccc(OC)cc1OC	.	4	-3	.	-1
CN(c1ccc(OCC(=O)N2CCN(C/C=C/c3ccccc3)CC2)cc1)S(=O)(=O)c1cccs1	27*	-20	-1	-12	3	ARFGAP1 inh conf=4
OC12Oc3ccccc3C=C1N1CCC2CC1 (centres undefined)	25*	4	-7	-5	-13	ARFGAP1 inh conf=4
Cc1nc2c(=O)n(C)c(=O)nc-2n(C)n1	-7	-3	60*	-3	6
CCC(=NCc1ccco1)c1c(O)n(C2CCCCC2)c(=O)[nH]c1=O	-13	-11	1	5	12*	PLCgamma1 ctr=-2;PLCbeta3 conf=21*
CN1C[C@H](O)[C@H]2C[C@@H]1c1ccccc1O2	4	7	0	8	1
CN1CCN(CCOC2c3ccccc3CSc3ccc(Cl)cc32)CC1 (centres undefined)	1	-27	12*	-3	2	PLCgamma1 ctr=3;PLCbeta3 conf=3

From PubChem
